Measurements published in paper PMC3483416 (Archives of biochemistry and biophysics, 2012).

Experiment: Analytical light scattering
Format: physicochemical
Conditions: for Mw (weighted-average molar mass): Superdex 200, 10°C; for Mw (weighted-average molar mass) / Mn (number-average molar mass) / Mw/Mn / Rh (weighted-average hydrodynamic radius) / Rg (weighted-average radius of gyration) / Rg/Rh: ± SD, n at least 3; for P (population of species): integration of elution peak
Method in brief: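 Full-length His-tagged human BclXL, 50 μM starting concentration, run on Superdex 200 SEC at 1 ml/min and 10 °C in 50 mM buffer (pH 4–10) with 100 mM NaCl, 1 mM EDTA and 5 mM β-mercaptoethanol. Inline triple-angle SLS, 90° DLS and refractive-index concentration detection. Mw, Mn and Rg from Zimm treatment; Rh from autocorrelation fit. Errors one SD, ≥3 independent runs.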

For “full-length BclXL: Full-length human BclXL (residues 1-233), N-terminal His-tag, expressed in Escherichia coli”, the “Mw (weighted-average molar mass)” value (Dimer, pH 6, phosphate, 50μM loaded) was 61 ± 3 kD, the “P (population of species)” value (Dimer, pH 6) was 11% and the “Mn (number-average molar mass)” value (Dimer, pH 6) was 59 ± 2 kD. For the same substance, the Mw/Mn (Dimer, pH 6) was 1.02 ± 0.01, the “Rh (weighted-average hydrodynamic radius)” value (Dimer, pH 6) was 49 ± 4 Å and the “Mw (weighted-average molar mass)” value (Dimer, pH 8, Tris, 50μM loaded) was 62 ± 4 kD. The “P (population of species)” value (Dimer, pH 8) was 5%, the “Mn (number-average molar mass)” value (Dimer, pH 8) was 61 ± 2 kD and the Mw/Mn (Dimer, pH 8) was 1.01 ± 0.01. The “Rh (weighted-average hydrodynamic radius)” value (Dimer, pH 8) was 48 ± 2 Å, the “Mw (weighted-average molar mass)” value (Dimer, pH 10, CAPS, 50μM loaded) was 61 ± 3 kD and the “P (population of species)” value (Dimer, pH 10) was 5%. For the same substance, the “Mn (number-average molar mass)” value (Dimer, pH 10) was 60 ± 3 kD, the Mw/Mn (Dimer, pH 10) was 1.02 ± 0.01 and the “Rh (weighted-average hydrodynamic radius)” value (Dimer, pH 10) was 49 ± 3 Å. The “Mw (weighted-average molar mass)” value (Megamer, pH 4, acetate, 50μM loaded) was 33805 ± 2821 kD, the “Mn (number-average molar mass)” value (Megamer, pH 4, 50μM loaded, 10°C) was 33085 ± 2623 kD and the “P (population of species)” value (Megamer, pH 4) was 100%. The Mw/Mn (Megamer, pH 4) was 1.02 ± 0.01, the “Rg (weighted-average radius of gyration)” value (Megamer, pH 4) was 783 ± 86 Å and the Rg/Rh (Megamer, pH 4) was 2.40 ± 0.16. The “Rh (weighted-average hydrodynamic radius)” value (Megamer, pH 4) was 324 ± 23 Å, the “Mw (weighted-average molar mass)” value (Monomer, pH 6, phosphate, 50μM loaded) was 32 ± 2 kD and the “P (population of species)” value (Monomer, pH 6) was 31%. For the same substance, the “Mn (number-average molar mass)” value (Monomer, pH 6) was 31 ± 2 kD, the Mw/Mn (Monomer, pH 6) was 1.01 ± 0.01 and the “Rh (weighted-average hydrodynamic radius)” value (Monomer, pH 6) was 26 ± 1 Å. The “Mw (weighted-average molar mass)” value (Monomer, pH 8, Tris, 50μM loaded) was 31 ± 1 kD, the “P (population of species)” value (Monomer, pH 8) was 7% and the “Mn (number-average molar mass)” value (Monomer, pH 8) was 30 ± 2 kD. The Mw/Mn (Monomer, pH 8) was 1.00 ± 0.00, the “Rh (weighted-average hydrodynamic radius)” value (Monomer, pH 8) was 34 ± 2 Å and the “Mw (weighted-average molar mass)” value (Monomer, pH 10, CAPS, 50μM loaded) was 31 ± 2 kD. For the same substance, the “P (population of species)” value (Monomer, pH 10) was 9%, the “Mw (weighted-average molar mass)” value (Multimer, pH 6, phosphate, 50μM loaded) was 595 ± 45 kD and the “P (population of species)” value (Multimer, pH 6) was 37%. The “Mn (number-average molar mass)” value (Multimer, pH 6) was 577 ± 39 kD, the Mw/Mn (Multimer, pH 6) was 1.03 ± 0.02 and the “Rg (weighted-average radius of gyration)” value (Multimer, pH 6) was 141 ± 5 Å. For the same substance, the Rg/Rh (Multimer, pH 6) was 1.47 ± 0.02, the “Rh (weighted-average hydrodynamic radius)” value (Multimer, pH 6) was 95 ± 3 Å and the “Mw (weighted-average molar mass)” value (Multimer, pH 8, Tris, 50μM loaded) was 364 ± 32 kD. For the same substance, the “P (population of species)” value (Multimer, pH 8) was 51%, the “Mn (number-average molar mass)” value (Multimer, pH 8) was 325 ± 33 kD and the Mw/Mn (Multimer, pH 8) was 1.11 ± 0.01. For the same substance, the “Rg (weighted-average radius of gyration)” value (Multimer, pH 8) was 98 ± 4 Å, the Rg/Rh (Multimer, pH 8) was 1.08 ± 0.02 and the “Rh (weighted-average hydrodynamic radius)” value (Multimer, pH 8) was 90 ± 2 Å. The “Mw (weighted-average molar mass)” value (Multimer, pH 10, CAPS, 50μM loaded) was 461 ± 21 kD and the “P (population of species)” value (Multimer, pH 10) was 50%.
